Results from ChEMBL document CHEMBL1255568, “Amino derivatives of indole as potent inhibitors of isoprenylcysteine carboxyl methyltransferase” (J Med Chem, 2010).

Experiments:
MDA-MB-231 = test: Antiproliferative activity against human MDA-MB-231 cells after 72 hrs by colorimetric tetrazolium assay; format: functional, cell-based; conditions: MDA-MB-231, 72 h
Procedure, shortened: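 MDA-MB-231 cells grown in DMEM with 10% FBS and penicillin/streptomycin at 37 °C, 5% CO2, used within passages 10-25. Seeded at 2400 cells/well in DMEM with 5% FBS for 24 h, then exposed to compound (final DMSO 0.5% v/v) for 72 h. MTS-type tetrazolium reagent added for 2 h at 37 °C, absorbance read at 490 nm, blank subtracted. Triplicate wells. IC50 from sigmoidal viability curve, mean of at least two determinations.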

[1] = molecular target: Protein-S-isoprenylcysteine O-methyltransferase (Homo sapiens, UniProt O60725); test: Inhibition of recombinant ICMT expressed in Sf9 cells using [3H] AdoMet after 20 mins by scintillation counting
Procedure, shortened: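 Sf9 membranes carrying recombinant Icmt (1.0 μg protein) in 100 mM Hepes pH 7.4, 5 mM MgCl2, 100 μM EDTA. Preincubated with compound (final DMSO 2% v/v) for 20 min at 37 °C. Reaction started with final 1 μM biotin-farnesyl-L-cysteine and 0.5 μM [3H]AdoMet, run 20 min at 37 °C, then stopped with Tween 20. Product captured overnight at 4 °C on streptavidin beads, washed, and counted by scintillation. Mean ± SD of 3 or more determinations.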

Protein-S-isoprenylcysteine O-methyltransferase, sequence (O60725 whole entry): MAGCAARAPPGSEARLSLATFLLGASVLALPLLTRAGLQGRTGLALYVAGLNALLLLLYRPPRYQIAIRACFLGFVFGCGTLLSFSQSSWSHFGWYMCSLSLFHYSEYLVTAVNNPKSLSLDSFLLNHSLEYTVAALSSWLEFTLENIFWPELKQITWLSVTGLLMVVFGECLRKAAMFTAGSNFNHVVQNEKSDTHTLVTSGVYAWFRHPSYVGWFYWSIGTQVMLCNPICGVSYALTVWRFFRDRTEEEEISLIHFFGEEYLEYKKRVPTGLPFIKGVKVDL

Row | Compound | IC50 (MDA-MB-231) | IC50 [1]
1 | CC(C)=CCn1ccc2cc(-c3cccc(C)c3)ccc21 | > 100 µM | 
2 | CCCCCCCCn1cc(CC(N)=O)c2cc(F)ccc21 | 70 µM | 
3 | CCCCCCCCn1cc(CNC(C)=O)c2cc(-c3cccc(C)c3)ccc21 | 30 µM | 1.8 µM
4 | Cc1cccc(-c2ccc3[nH]cc(CC(N)=O)c3c2)c1 | > 100 µM | 33 µM
5 | CCCCCCCCn1cc(CC(N)=O)c2cc(-c3cccc(OC)c3)ccc21 | 22.4 µM | 1.9 µM
6 | CCCCCCCCn1cc(CC(=O)N(CC)CC)c2cc(-c3cccc(OCC)c3)ccc21 | 26.8 µM | 1 µM
7 | CCCCCCCCn1cc(CC(N)=O)c2ccccc21 | 50 µM | 6.5 µM
8 | CCCCCCCCn1cc(CC(=O)N(C)C)c2cc(-c3cccc(C)c3)ccc21 | 31 µM | 1.5 µM
9 | CCCCCCCCn1cc(CN(C)C)c2cc(-c3cccc(C)c3)ccc21 | 6.8 µM | 1.3 µM
10 | CCCCCCCCn1cc(CN2CCCCC2)c2cc(-c3cccc(C)c3)ccc21 | 4.9 µM | 0.7 µM
11 | CCCCCCCCn1cc(CN(CC)CC)c2cc(-c3ccccc3C)ccc21 | 5.5 µM | 0.6 µM
12 | CCCCCCCCn1cc(CC(N)=O)c2cc(-c3cccc(OCC)c3)ccc21 | 18.7 µM | 1.3 µM
13 | CCCCCCCCn1cc(CCC(N)=O)c2cc(-c3cccc(C)c3)ccc21 | 20.7 µM | 
14 | CC(C)=CCn1cc(CC(N)=O)c2cc(-c3cccc(C)c3)ccc21 | 28.5 µM | 7.7 µM
15 | CCCCCCCCn1cc(CC(N)=O)c2cc(-c3ccccc3)ccc21 | 26 µM | 1.8 µM
16 | CC(C)=CCn1cc(CN2CCCCC2)c2cc(-c3cccc(C)c3)ccc21 | 3.9 µM | 2.1 µM
17 | CCCCCCCCn1cc(CN2CCN(C)CC2)c2cc(-c3cccc(C)c3)ccc21 | 6.1 µM | 0.9 µM
18 | CCCCCCCCn1cc(CC(=O)OC)c2cc(-c3cccc(C)c3)ccc21 | > 100 µM | 76 µM
19 | CC(C)=CCC/C(C)=C/Cn1cc(CC(N)=O)c2cc(-c3cccc(C)c3)ccc21 | 10.6 µM | 1 µM
20 | CCCCCCCCn1cc(CC(N)=O)c2cc(-c3ccc(C)cc3)ccc21 |  | 1 µM
21 | CCCCCCCCn1cc(CN(CC)CC)c2cc(-c3cccc(C)c3)ccc21 | 3.6 µM | 0.7 µM
22 | CCCCCCCCn1ccc2cc(-c3cccc(C)c3)ccc21 | > 100 µM | > 100 µM
23 | CCCCCCCCn1cc(C(N)=O)c2cc(-c3cccc(C)c3)ccc21 | > 100 µM | 

Row | Compound | IC50 (MDA-MB-231) | IC50 [1]
24 | CCN(CC)Cc1cn(CC=C(C)C)c2ccc(F)cc12 | 32 µM | 35 µM
25 | CCCCCCCCn1cc(CC(=O)N(CC)CC)c2cc(-c3cccc(OC)c3)ccc21 | 52 µM | 0.8 µM
26 | CCCCCCCCn1cc(CC(=O)N(CC)CC)c2cc(-c3cccc(C)c3)ccc21 | 27 µM | 1.4 µM
27 | CCCCCCCCn1cc(CN(CCC)CCC)c2cc(-c3cccc(C)c3)ccc21 | 13 µM | 0.8 µM
28 | CCCCCCCCn1cc(CN(C(C)C)C(C)C)c2cc(-c3cccc(C)c3)ccc21 | 20.1 µM | 1.7 µM
29 | CC(C)=CCn1cc(CN2CCOCC2)c2cc(-c3cccc(C)c3)ccc21 | 34 µM | 
30 | CCCCCCCCn1cc(CC(N)=O)c2cc(-c3ccccc3C)ccc21 | 21.2 µM | 1 µM
31 | CCCCCCCCn1cc(CC(=O)N2CCCCC2)c2cc(-c3cccc(C)c3)ccc21 | 28.9 µM | 1.8 µM
32 | CCCCCCCCn1cc(CN(C)C(C)C)c2cc(-c3cccc(C)c3)ccc21 | 5.3 µM | 0.9 µM
33 | CCCCCCCCn1cc(CNS(C)(=O)=O)c2cc(-c3cccc(C)c3)ccc21 | 17.5 µM | 1.2 µM
34 | Cc1cccc(-c2ccc3c(c2)c(CC(N)=O)cn3Cc2cccc(C(F)(F)F)c2)c1 | 17.2 µM | 2.5 µM
35 | CCCCCCCCn1cc(CC(=O)N2CCCC2)c2cc(-c3cccc(C)c3)ccc21 | 15.6 µM | 1.2 µM
36 | CCCCCCCCn1cc(CN2CCCC2)c2cc(-c3cccc(C)c3)ccc21 | 5.1 µM | 0.5 µM
37 | CCCCCCCCn1cc(CN(CC)CC)c2cc(F)ccc21 | 7.2 µM | 4.1 µM
38 | CCCCCCCCn1cc(CN(CC)CC)c2cc(-c3ccc(C)cc3)ccc21 | 3.4 µM | 0.6 µM
39 | CC(C)=CCn1cc(CC(N)=O)c2cc(F)ccc21 | > 100 µM | 
40 | CCN(CC)Cc1cn(CC=C(C)C)c2ccccc12 | 74 µM | 67 µM
41 | CCN(CC)Cc1cn(CC=C(C)C)c2ccc(-c3cccc(C)c3)cc12 | 3.8 µM | 2.4 µM
42 | CCCCCCCCn1cc(CN2CCOCC2)c2cc(-c3cccc(C)c3)ccc21 | 24.5 µM | 2.7 µM
43 | CCCCCCCCn1cc(CC(=O)OCC)c2cc(-c3cccc(C)c3)ccc21 | > 100 µM | > 100 µM
44 | CCCCCCCCn1cc(CN)c2cc(-c3cccc(C)c3)ccc21 | 2.9 µM | 0.7 µM
45 | CCCCCCCCn1cc(CC(=O)N2CCN(C)CC2)c2cc(-c3cccc(C)c3)ccc21 | 19.7 µM | 
